The values that follow come from ChEMBL document CHEMBL1126990, “Design and synthesis of 18F-labeled neurotoxic analogs of MPTP” (J Med Chem, 1993).

The structures appear in SMILES notation.

Type in all cases: ADME
Data set [1] is described as follows: Ratio between Vmax and Km. In short, it runs like this:
(§1)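 Rat liver MAO (crude P2 mitochondrial fraction from adult male Wistar rats, in pH 7.4 phosphate buffer) incubated with substrate at 30 μM to 5 mM; colorimetric detection of H2O2 formed. Blanks contained 0.1 mM pargyline. Vmax and Km from linear regression of Lineweaver-Burk plots; means ± SE of n separate experiments; ANOVA with post-hoc Scheffe test.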

For data set [2], the system named is MAO. Description: Michaelis-Menten constant (Km) for oxidation by rat liver MAO. Put shortly:
as §1

The species named for data set [3] is Rattus norvegicus. Briefly: Maximal rate (Vmax) for oxidation by rat liver MAO. Put shortly: as §1
Data set [4] in a line: separate experiments, n=5). Put shortly:
as §1

The species named for data set [5] is Rattus norvegicus. Briefly: Maximal rate (Vmax) for oxidation by rat liver MAO (results are means of number of separate experiments, n=5). In short, it runs like this:
as §1

`CN1CC=C(c2ccccc2CO)CC1`: the Ratio in data set [1] was 0.74. Moreover, the Km in data set [2] is 370 µM. In addition, the maximum rate (Vmax) in data set [3] is given as 273 nM hr-1 (mg of protein)-1.

In the case of `CN1CC=C(c2ccccc2CCl)CC1`, the Ratio in data set [1] is on record as 1.24. Besides, the Km in data set [4] is 186 µM. Further, the Vmax in data set [5] is on record as 231 nM hr-1 (mg of protein)-1.

A word on the Km: it is the substrate concentration at which the rate is half of its maximum. One may read the Vmax as the rate approached at saturating substrate.
